# Bioassay records: PubChem BioAssay, several laboratories
# PAD4 inh: blocks human protein arginine deiminase 4; Q9UM07; recombinant PAD4, RCA probe fluorescence polarization; inhibition, % at 6.36 µM; 330,000 tested, 0.41% active; AID 485272;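 active = percent inhibition above a cutoff equal to the mean of all tested compounds plus 3 SD, cut at about 15% in these data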;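 also: 0% = PAD4 with RCA probe and DMSO and 100% = probe without PAD4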
# SIAE inh: inhibitors of human sialic acid acetylesterase SIAE; Q9HAT2; SIAE FP-Rh probe binding, fluorescence polarization; inhibition, % at 9.66 µM; 370,000 tested, 0.69% active; AID 1053197;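 active = inhibition above a cutoff: mean of compounds within the control limits plus 3 SD of those, cut at about 17% in these data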;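 also: 0% = plate median of compound wells and 100% = probe without SIAE protein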
# TCR-CD3 inh: blocks the human TCR-CD3 interaction. TAMRA-labeled TCR probe fluorescence, biochemical. inhibition, % at 9.4 µM. 360,000 tested, 0.37% active; in the data active = inhibition above about 19%;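 also: recombinant mutant TCR 2C K166C tagged with TAMRA read by polarization; 0% = receptor in buffer alone and 100% = receptor with positive control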
# GSTO1 counter: GSTO1 inhibition, counter-screen for RBBP9 inhibitors; P78417; recombinant GSTO1, activity-based probe fluorescence polarization; inhibition, % at 5.96 µM; 300,000 tested, 1.1% active; AID 1974;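 active = inhibition above the campaign mean inhibition plus 3 SD, cut at about 35% in these data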;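 also: 0% = GSTO1-1 with DMSO and 100% = wells lacking GSTO1-1 enzyme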
# Target sequence (P78417 whole entry, looked up): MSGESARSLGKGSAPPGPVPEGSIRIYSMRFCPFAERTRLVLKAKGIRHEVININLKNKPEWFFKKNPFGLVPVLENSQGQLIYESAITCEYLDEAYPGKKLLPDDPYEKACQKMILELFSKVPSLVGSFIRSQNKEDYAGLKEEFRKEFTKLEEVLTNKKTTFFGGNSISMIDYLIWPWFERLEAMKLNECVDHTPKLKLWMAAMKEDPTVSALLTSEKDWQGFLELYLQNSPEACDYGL
# Apaf-1 inh: blocks human Apaf-1 apoptosome activity; O14727; reconstituted apoptosome caspase-3 activity, DEVD-Rh110 fluorescence; inhibition, % at 20 µM; 330,000 tested, 0.71% active; AID 489030; active = inhibition of at least 40% at 20 µM;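 also: plate controls were DMSO wells for no effect and DEVD-CHO caspase inhibitor wells for full effect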
#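 Assay system – apoptosome proteins · Medium – Hepes buffer, pH 7.5 · Also added – cytochrome c with DEVD-Rh110 · Timing – 30 min compound preincubation, 50 min activation, room temperature · Detection – Rh110 fluorescence, excitation 480 nm, emission 540 nm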
# TDP2 absorb: blocks human TDP2 phosphodiesterase activity. O95551. recombinant TDP2, T5PNP hydrolysis, p-nitrophenol absorbance 415 nm. inhibition, % at 12.8 µM. 370,000 tested, 0.34% active;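 active = inhibition above the mean of all tested compounds plus 3 SD, set per campaign, cut at about 25% in these data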;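 also: 0% = DMSO with enzyme and 100% = buffer with substrate but no TDP2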
# Target sequence (O95551 whole entry, looked up): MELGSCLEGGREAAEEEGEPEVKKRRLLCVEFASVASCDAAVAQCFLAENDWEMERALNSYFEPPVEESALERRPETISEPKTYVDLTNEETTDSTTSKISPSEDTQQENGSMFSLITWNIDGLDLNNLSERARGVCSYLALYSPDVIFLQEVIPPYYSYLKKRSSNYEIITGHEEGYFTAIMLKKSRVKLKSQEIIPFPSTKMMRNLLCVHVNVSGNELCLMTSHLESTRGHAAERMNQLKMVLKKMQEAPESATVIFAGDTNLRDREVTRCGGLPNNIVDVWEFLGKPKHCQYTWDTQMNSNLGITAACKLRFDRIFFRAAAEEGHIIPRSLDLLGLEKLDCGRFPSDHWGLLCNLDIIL
#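 Incubation: 2 h at 37 °C; Test system: recombinant human TDP2; Quantity: enzyme 120 nM; Read-out basis: percent inhibition; Medium: 50 mM Tris-HCl pH 7.5 with Mg2+, KCl, DTT, BSA; Repeats: single replicate; Compound: 12.8 µM single point, 1% DMSO; Signal: epi absorbance; Reagent: 5 mM T5PNP chromogenic substrate; Benchmarks: no-enzyme high, DMSO-plus-enzyme low.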
# PAD4 FP conf: confirmation of human PAD4 inhibitors. 1,200 tested, 28% active. inhibition, % at 6.36 µM. shares compounds with PAD4 inh. recombinant PAD4, RCA probe fluorescence polarization;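 active = mean inhibition across replicates above the hit cutoff set by the earlier primary screen, cut at about 15% in these data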;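 also: inhibitors block active-site labeling by the probe so polarization falls; 0% = PAD4 with probe and DMSO and 100% = probe without PAD4 enzyme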
# Apaf-1 inh conf: confirmation of Apaf-1 inhibitors; shares compounds with Apaf-1 inh; reconstituted apoptosome, caspase-3 DEVD-Rh110 fluorescence; inhibition, % at 20 µM; 1,800 tested, 25% active;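 active = mean inhibition of at least 40% at 20 µM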;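 also: plate controls were DMSO wells for no effect and DEVD-CHO caspase inhibitor control wells for full effect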
# Rh110 interf inh: counter-screen for Apaf-1 inhibitors: fluorescence interference. shares compounds with Apaf-1 inh. Rh110 fluorescence interference, quenched caspase reaction. activation (fluorescence interference), % at 20 µM. 1,800 tested, under 10 active. AID 504615;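 active = signal rise of 40% or more at 20 µM, treated as a fluorescence artifact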
# Apaf1 inh interf: Apaf-1 inhibitor counter-screen fluorescence artifact; fluorescence interference counterscreen, Apaf-1 assay format; shares compounds with Apaf-1 inh; AID 588538; 460 tested, under 10 active; IC50, µM; call rule not given here
# Active calls of the source: *; · = no result given. In the library only some 2.4% were active in any assay of this set; here they are far more common.
SMILES,PAD4 inh,SIAE inh,TCR-CD3 inh,GSTO1 counter,Apaf-1 inh,TDP2 absorb,PAD4 FP conf,others
CC(C)CCC(CC(C)O)C(=O)NNC(=S)Nc1ccccc1 (stereo not drawn),-1,12,2,-4,-11,-6,·,
COc1ccc(OC)c2[nH]c(=O)c(CCNC(=O)CC(C)C)cc12,50*,9,1,2,7,2,7,
Cc1cccn2c(=O)c3cc(C(=O)NC4CCS(=O)(=O)C4)sc3nc12 (stereo not drawn),5,-6,-8,7,8,-2,·,
Cc1ccc(C)c(NC(=O)C(OC(=O)c2ccc(NC(=O)CC#N)cc2)c2ccccc2)c1 (stereo not drawn),-10,-77,14,-65,19,-2,·,
COc1ccccc1N1CCN(C(=O)CCC(=O)N2CCN(c3ccc(F)cc3)CC2)CC1,23*,-2,-8,-2,5,-9,8,
COc1ccc(C(=O)c2nccc3cc(OC)c(OC)cc23)cc1OC,61*,·,·,·,84*,·,25*,Apaf-1 inh conf=44*;Rh110 interf inh=-4;Apaf1 inh interf=>100
COc1ccc2c(c1)CCc1cn3nc(C)cc3nc1-2,16*,7,3,-4,15,1,5,
COc1ccc(N2C(=O)CSC23C(=O)N(CC(=O)NC2CCCC2)c2ccccc23)cc1 (stereo not drawn),16*,-7,6,-4,-12,6,14,
CC(=NC1CCCC1)c1c(C)[nH]n(-c2nc3ccccc3s2)c1=O,19*,-8,4,-13,13,0,17*,
COCCN(C(=O)COC(=O)C1CC(=O)N(c2ccc(C)cc2)C1)c1c(N)n(Cc2ccccc2)c(=O)[nH]c1=O (stereo not drawn),·,5,3,·,·,10,·,
CCNc1c2c3c(cccc3n(C)c1=O)C(=O)c1ccccc1-2,88*,·,·,42*,10,·,91*,
O=[N+]([O-])c1ccc(N2CCOCC2)nc1,5,-1,1,5,-5,1,·,
COc1ccc(-n2sc3ccc(F)cc3c2=O)cc1,31*,12,7,·,-5,-4,30*,
Nc1ccc[n+](CC(=O)c2ccccc2)c1,-1,4,-2,2,-2,-7,·,
O=[N+]([O-])c1cnc2ccccc2c1,-2,-1,-6,6,-2,11,·,
CNc1nc(Cl)c(SC)c(NC2CCCCC2)n1,3,2,0,3,-13,2,·,
CCC(CN(C)C)Oc1cc(NCc2ccccc2)c2ncn(C(C)C)c2c1 (stereo not drawn),38*,·,·,·,98*,·,-9,Apaf-1 inh conf=80*;Rh110 interf inh=5;Apaf1 inh interf=>100
c1ccc(C2=NNC(=NC3CC3)SC2)cc1,22*,3,-10,2,1,1,1,
COc1cc(/C=C2\C(=O)N(CCC#N)N=C2C)c(Br)cc1OC(C)C,71*,13,-10,36*,79*,23,1,Apaf-1 inh conf=28;Rh110 interf inh=0
Cc1nc2c(C(=O)N3CCCCC3)cnn2c(C)c1Cc1ccccc1F,-2,-2,10,2,-8,-4,·,
Oc1ccc(C=Nc2cccc3ncccc23)c(O)c1,16*,6,3,15,87*,9,5,Apaf-1 inh conf=6;Rh110 interf inh=-91
OCCNc1c2ccccc2nc2c(F)c(F)c(F)c(F)c12,4,0,8,-54,·,4,·,
CCOC(=O)c1ccc(-n2[nH]c(-c3ccccc3)cc2=O)cc1,40*,8,0,36*,43*,35*,-16,Apaf-1 inh conf=25;Rh110 interf inh=1
Cc1ccc(C)c(CSC2=NCCN2C(=O)c2cccs2)c1,-1,0,-4,0,3,-20,·,
COc1ccc(N(C)S(=O)(=O)c2cccc(C(=O)OCC(=O)N3CC(C)CC(C)C3)c2)cc1 (stereo not drawn),17*,-2,-3,·,12,1,3,
SMILES,PAD4 inh,SIAE inh,TCR-CD3 inh,GSTO1 counter,Apaf-1 inh,TDP2 absorb,PAD4 FP conf,others
CC(=O)c1ccc(OCC(=O)NC2CCCCCC2)cc1,2,3,5,·,-8,6,·,
NC(=S)N/N=C/c1ccccc1O,-7,4,-2,-16,-9,-1,·,
CC1(NC(=O)Cc2csc(-c3cccc(Cl)c3)n2)CCS(=O)(=O)C1 (stereo not drawn),21*,-5,-4,·,-7,3,3,
O=C(O)c1ccc(CN2C(=O)CSC2=S)cc1,-142,-32,-41,-7,8,-8,·,
CC(OC(=O)c1ccc(Cl)c(S(=O)(=O)N2CCc3ccccc32)c1)C(=O)Nc1ncc(Cl)cc1Cl (stereo not drawn),-5,-1,3,-1,5,-2,·,
CCOc1ccccc1C(=O)NCC(=O)NCCCc1ccccc1,62*,-1,-2,0,3,-10,-1,
CCC(=O)N(Cc1cc(=O)[nH]c2ccccc12)c1ccccc1,21*,6,1,-5,-12,-4,22*,
CC(=O)N1CCN(c2ccc(N)cc2)CC1,25*,9,-8,·,13,24,1,
COc1ccc(NC(=O)C/C(C)=N/NC(=O)c2cnccn2)cc1,4,2,2,5,-7,5,·,
CN(CCO)c1nc(N)c2c(N)nc3c(c2c1C#N)CC(=O)N3C1CCCC1,16*,·,·,14,98*,·,3,Apaf-1 inh conf=21;Rh110 interf inh=-1
CCCCN(C)C1=CC2=CC(=C(C#N)C#N)CCC2CC1 (stereo not drawn),46*,4,11,2,-76,5,21*,
CC1=NN(c2ccc(Cl)cc2)C(=O)C1C(c1ccccc1O)c1c(C)[nH]n(-c2ccc(Cl)cc2)c1=O (stereo not drawn),67*,·,·,72*,97*,·,-8,Apaf-1 inh conf=42*;Rh110 interf inh=4;Apaf1 inh interf=>100
O=C(CCCN=C1NS(=O)(=O)c2ccccc21)OCC(=O)c1ccccc1,0,-5,-2,9,0,1,·,
O=C(Nc1nnc(SCC(=O)N2CCCCC2)s1)c1ccc(F)cc1F,-4,2,-4,-11,-17,-9,·,
O=C(Nc1cccc(-n2cnnn2)c1)c1cc(Cl)nc(Cl)c1,-3,-7,-4,2,0,-12,·,
O=C(O)CSc1cc(NS(=O)(=O)c2ccc(Cl)cc2)c2ccccc2c1O,31*,10,7,88*,·,63*,-6,
C=CCN1CN(S(=O)(=O)c2cccc(Cl)c2)c2nc3ccccc3nc21,46*,-2,-8,-1,6,7,3,
O=C(CSc1nncc2ccccc12)N1CCCCC1,17*,3,5,3,6,2,4,
